Measured values reported in ChEMBL document CHEMBL3244416, “Structural requirements for progestational activity. Synthesis and properties of rac-8alpha,9beta,10alpha,14beta-progesterone” (1979).

Legend:
[1] = test system: Oryctolagus cuniculus; assay: Progestational activity in rabbit assessed as range of proliferation index at 0.4 mg, sc by Clauberg assay relative to control; assay type: functional
Method in brief: (§1)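 Modified Clauberg assay in rabbits, 2 animals per dose group, with the total dose given by subcutaneous injection. Uterine progestational proliferation was scored histologically by McPhail's method and reported as the range and mean proliferation index. Uterine weight was reported as the group mean.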

[2] = test system: Oryctolagus cuniculus; assay: Progestational activity in rabbit assessed as range of proliferation index at 4 mg, sc by Clauberg assay relative to control; assay type: functional; method in brief: as §1
[3] = test system: Oryctolagus cuniculus; assay: Progestational activity in rabbit assessed as mean uterine weight at 4 mg, sc by Clauberg assay; assay type: functional; method in brief: as §1
[4] = test system: Oryctolagus cuniculus; assay: Progestational activity in rabbit assessed as mean proliferation index at 4 mg, sc by Clauberg assay relative to control; assay type: functional; method in brief: as §1
[5] = test system: Oryctolagus cuniculus; assay: Progestational activity in rabbit assessed as mean proliferation index at 0.4 mg, sc by Clauberg assay relative to control; assay type: functional; method in brief: as §1
[6] = biological target: T1, Progesterone receptor (Oryctolagus cuniculus) (UniProt P06186); assay: Displacement of [3H]-progesterone from progesterone receptor in rabbit uterine cytosol relative to progesterone; conditions: Uterus
T1 sequence (whole entry): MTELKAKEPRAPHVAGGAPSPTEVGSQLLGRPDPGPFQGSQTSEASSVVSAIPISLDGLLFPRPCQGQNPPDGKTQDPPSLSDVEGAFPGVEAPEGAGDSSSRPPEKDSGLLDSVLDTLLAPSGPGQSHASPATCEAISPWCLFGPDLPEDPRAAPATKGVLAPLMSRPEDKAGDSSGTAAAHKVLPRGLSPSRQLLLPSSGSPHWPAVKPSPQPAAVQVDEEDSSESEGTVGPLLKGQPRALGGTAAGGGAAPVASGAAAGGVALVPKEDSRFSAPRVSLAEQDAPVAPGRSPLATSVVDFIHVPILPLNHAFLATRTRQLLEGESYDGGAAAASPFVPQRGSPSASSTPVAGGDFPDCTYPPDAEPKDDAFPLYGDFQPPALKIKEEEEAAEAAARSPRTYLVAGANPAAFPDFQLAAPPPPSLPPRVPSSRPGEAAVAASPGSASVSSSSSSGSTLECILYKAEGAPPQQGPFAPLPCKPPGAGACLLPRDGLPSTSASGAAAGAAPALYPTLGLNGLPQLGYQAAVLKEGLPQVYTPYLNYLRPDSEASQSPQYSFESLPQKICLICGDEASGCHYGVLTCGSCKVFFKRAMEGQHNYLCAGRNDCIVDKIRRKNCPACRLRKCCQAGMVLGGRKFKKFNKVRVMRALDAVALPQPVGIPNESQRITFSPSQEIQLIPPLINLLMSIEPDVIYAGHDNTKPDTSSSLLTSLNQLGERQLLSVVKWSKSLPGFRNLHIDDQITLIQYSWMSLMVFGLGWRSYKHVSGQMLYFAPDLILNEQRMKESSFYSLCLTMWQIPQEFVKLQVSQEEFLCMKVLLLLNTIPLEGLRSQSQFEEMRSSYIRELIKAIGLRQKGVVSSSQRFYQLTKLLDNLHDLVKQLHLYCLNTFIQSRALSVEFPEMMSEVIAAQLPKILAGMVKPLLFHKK

[7] = test system: Oryctolagus cuniculus; assay: Progestational activity in rabbit assessed as mean uterine weight at 0.4 mg, sc by Clauberg assay; assay type: functional; method in brief: as §1
[8] = test system: Oryctolagus cuniculus; assay: Progestational activity in rabbit assessed as range of proliferation index at 0.5 mg, sc by Clauberg assay relative to control; assay type: functional; method in brief: as §1
[9] = test system: Oryctolagus cuniculus; assay: Progestational activity in rabbit assessed as mean proliferation index at 0.5 mg, sc by Clauberg assay relative to control; assay type: functional; method in brief: as §1
[10] = test system: Oryctolagus cuniculus; assay: Progestational activity in rabbit assessed as mean uterine weight at 0.5 mg, sc by Clauberg assay; assay type: functional; method in brief: as §1
[11] = test system: Oryctolagus cuniculus; assay: Progestational activity in rabbit assessed as range of proliferation index at 0.2 mg, sc by Clauberg assay relative to control; assay type: functional; method in brief: as §1
[12] = test system: Oryctolagus cuniculus; assay: Progestational activity in rabbit assessed as mean proliferation index at 0.2 mg, sc by Clauberg assay relative to control; assay type: functional; method in brief: as §1
[13] = test system: Oryctolagus cuniculus; assay: Progestational activity in rabbit assessed as mean uterine weight at 0.2 mg, sc by Clauberg assay; assay type: functional; method in brief: as §1

Row | Structure (SMILES) | Ratio [1] | Ratio [2] | Activity [3] | Ratio [4] | Ratio [5] | RBA [6] | Activity [7] | Ratio [8] | Ratio [9] | Activity [10] | Ratio [11] | Ratio [12] | Activity [13]
1 | CC(=O)[C@H]1CC[C@@H]2[C@H]3CCC4=CC(=O)CC[C@@]4(C)[C@@H]3CC[C@]12C (racemic) | 0 | 1 | 1.24 g | 2 | 0 | 2% | 0.79 g | – | – | – | – | – | –
2 | CC(=O)[C@H]1CC[C@H]2[C@@H]3CCC4=CC(=O)CC[C@]4(C)[C@H]3CC[C@]12C [PROGESTERONE] | – | – | – | – | – | – | – | 3.5 | 3.5 | 2.34 g | 0.5 | 0.75 | 1.49 g
